Experimental data published in ChEMBL document CHEMBL4364301 (Eur J Med Chem, 2019).

Columns and labels:
Assay type in all cases: functional
DU-145 = assay: Antiproliferative activity against human DU145 cells assessed as reduction in cell growth incubated for 96 hrs by propidium iodide based 2D monolayer assay; settings: DU-145, 96 h
In short: (§1)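 After 24 h recovery, compound in medium or medium alone (control wells) was added at 10 half-log concentrations from 0.0032 to 100 µM, in triplicate, with at most 0.3% DMSO. After 96 h, wells were PBS-washed, stained with 7 µg/ml PI and 0.1% Triton X-100, and fluorescence read at 530/620 nm. IC50 came from a 4-parameter fit, geometric mean.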

CWR22R = assay: Antiproliferative activity against human 22Rv1 cells assessed as reduction in cell growth incubated for 96 hrs by propidium iodide based 2D monolayer assay; settings: 22Rv1, 96 h; in short: as §1
LNCaP = assay: Antiproliferative activity against human LNCAP cells assessed as reduction in cell growth incubated for 96 hrs by propidium iodide based 2D monolayer assay; in short: as §1
VCaP = assay: Antiproliferative activity against human VCaP cells assessed as reduction in cell growth incubated for 96 hrs by propidium iodide based 2D monolayer assay
In short: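 VCaP cells in RPMI 1640 with 10% FCS at 37 °C, 5% CO2, seeded 4,000–20,000 cells/well and left 24 h before dosing. Compounds from DMSO stocks were diluted in half-log steps in medium, 10 concentrations 0.0032–100 μM, triplicate wells, max 0.3% DMSO. After 96 h, cells were washed, stained with 7 μg/ml propidium iodide plus 0.1% Triton X-100 for 1–2 h at room temperature, and fluorescence read at ex 530/em 620 nm.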

SMILES	IC50 (DU-145) [µM]	IC50 (CWR22R) [µM]	IC50 (LNCaP) [µM]	IC50 (VCaP) [µM]
CC(O)(COc1cccc(C(F)(F)F)c1)C(=O)Nc1cccc(S(F)(F)(F)(F)F)c1 (racemic)	31.7	28.9	28.8	22.5
CC(O)(CS(=O)(=O)c1cccc(S(F)(F)(F)(F)F)c1)C(=O)Nc1ccc(S(F)(F)(F)(F)F)cc1 (racemic)	34	39.9	31.3	24.8
CC1(C)C(=O)N(c2ccc(S(F)(F)(F)(F)F)cc2)C(=S)N1c1ccc(C(F)(F)F)cc1	100	100	47.4	100
CC(O)(CS(=O)(=O)c1cccc(OC(F)(F)F)c1)C(=O)Nc1ccc(S(F)(F)(F)(F)F)cc1 (racemic)	26.5	22.4	21.7	23.7
CC(O)(CS(=O)(=O)c1ccc(OC(F)(F)F)cc1)C(=O)Nc1ccc(S(F)(F)(F)(F)F)cc1 (racemic)	39.3	51.9	92.8	95.8
CC1(C)C(=O)N(c2ccc([N+](=O)[O-])cc2C(F)(F)F)C(=S)N1c1ccc(S(F)(F)(F)(F)F)cc1	100	100	100	100
CC(O)(CS(=O)(=O)c1ccccc1C(F)(F)F)C(=O)Nc1ccc(S(F)(F)(F)(F)F)cc1 (racemic)	29.4	17.4	10.8	23.8
CC(O)(CS(=O)(=O)c1ccc(S(F)(F)(F)(F)F)cc1)C(=O)Nc1ccc([N+](=O)[O-])c(C(F)(F)F)c1 (racemic)	17.7	14.7	10	19.2
CC1(C)C(=O)N(c2ccc(S(F)(F)(F)(F)F)cc2)C(=S)N1c1cccc(C(F)(F)F)c1	100	59.6	8.8	100
CC(O)(CSc1cccc(S(F)(F)(F)(F)F)c1)C(=O)Nc1ccc(S(F)(F)(F)(F)F)cc1 (racemic)	17.3	17.7	25	28.2
CC(O)(CSc1ccc(S(F)(F)(F)(F)F)cc1)C(=O)Nc1cccc(S(F)(F)(F)(F)F)c1 (racemic)	24.8	13.1	12.7	24.1
CC(O)(COc1cccc(OC(F)(F)F)c1)C(=O)Nc1ccc(S(F)(F)(F)(F)F)cc1 (racemic)	18.4	17.3	11	18.3
CNC(=O)c1ccc(N2C(=S)N(c3ccc(S(F)(F)(F)(F)F)cc3)C(=O)C2(C)C)cc1F	41.6	32.1	23	31.6
CC(O)(CS(=O)(=O)c1ccc(S(F)(F)(F)(F)F)cc1)C(=O)Nc1ccc(S(F)(F)(F)(F)F)cc1 (racemic)	28.9	17.3	29.2	15.7
CC(O)(CSc1ccc(S(F)(F)(F)(F)F)cc1)C(=O)Nc1ccc([N+](=O)[O-])c(C(F)(F)F)c1 (racemic)	13.9	9.2	8.7	10.1
CC(O)(CSc1ccc(C(F)(F)F)cc1)C(=O)Nc1ccc(S(F)(F)(F)(F)F)cc1 (racemic)	28.8	14.8	17	24.8
CC(O)(CSc1cccc(S(F)(F)(F)(F)F)c1)C(=O)Nc1ccc(C#N)cc1C(F)(F)F (racemic)	37.4	21.6	17.6	30.8
CC(O)(COc1ccc(S(F)(F)(F)(F)F)cc1)C(=O)Nc1ccc(C#N)cc1C(F)(F)F (racemic)	16	14.7	12.3	25.5
CC(O)(COc1ccc(S(F)(F)(F)(F)F)cc1)C(=O)Nc1ccc([N+](=O)[O-])cc1C(F)(F)F (racemic)	15.4	17.1	14.8	26.1
CC(O)(COc1ccc(C#N)c(F)c1)C(=O)Nc1cccc(S(F)(F)(F)(F)F)c1 (racemic)	74.8	63.4	83.7	91.9
CC(O)(COc1ccccc1C(F)(F)F)C(=O)Nc1cccc(S(F)(F)(F)(F)F)c1 (racemic)	52.2	34.9	26.3	36.7
CC(O)(COc1ccc(S(F)(F)(F)(F)F)cc1)C(=O)Nc1ccc([N+](=O)[O-])c(C(F)(F)F)c1 (racemic)	21.2	14.1	100	100
CC(O)(CS(=O)(=O)c1cccc(C(F)(F)F)c1)C(=O)Nc1ccc(S(F)(F)(F)(F)F)cc1 (racemic)	31.9	23.8	21	32

SMILES	IC50 (DU-145) [µM]	IC50 (CWR22R) [µM]	IC50 (LNCaP) [µM]	IC50 (VCaP) [µM]
CC(O)(COc1ccc(S(F)(F)(F)(F)F)cc1)C(=O)Nc1ccc(C#N)c(C(F)(F)F)c1 (racemic)	25.5	28.2	11.5	30.1
CC(O)(CSc1ccc(OC(F)(F)F)cc1)C(=O)Nc1ccc(S(F)(F)(F)(F)F)cc1 (racemic)	12.5	14.9	16.1	16
CC(O)(COc1ccc(S(F)(F)(F)(F)F)cc1)C(=O)Nc1cccc(S(F)(F)(F)(F)F)c1 (racemic)	12.8	10.2	8	8
CC(O)(COc1cccc(S(F)(F)(F)(F)F)c1)C(=O)Nc1cccc(S(F)(F)(F)(F)F)c1 (racemic)	30.7	27.3	10.9	26.7
CC(O)(CSc1ccc(C(F)(F)F)cn1)C(=O)Nc1ccc(S(F)(F)(F)(F)F)cc1 (racemic)	30.7	20	12.3	19
CC(O)(CSc1cccc(S(F)(F)(F)(F)F)c1)C(=O)Nc1ccc(C#N)c(C(F)(F)F)c1 (racemic)	32.7	20.4	14.5	31.7
CC(O)(COc1cccc(C(F)(F)F)c1)C(=O)Nc1ccc(S(F)(F)(F)(F)F)cc1 (racemic)	21.9	14.6	24.7	24.7
CC(O)(COc1cccc(S(F)(F)(F)(F)F)c1)C(=O)Nc1ccc([N+](=O)[O-])cc1C(F)(F)F (racemic)	18	15.5	12.1	20.3
CNC(=O)c1ccc(N2C(=S)N(c3cccc(S(F)(F)(F)(F)F)c3)C(=O)C2(C)C)cc1F	51.1	37.3	25.1	55.8
CC(O)(COc1cc(C(F)(F)F)cc(C(F)(F)F)c1)C(=O)Nc1cccc(C(F)(F)C(F)(F)F)c1 (racemic)	9.8	4.5	4.7	8
CC(O)(COc1ccc(C#N)cc1C(F)(F)F)C(=O)Nc1ccc(S(F)(F)(F)(F)F)cc1 (racemic)	21.2	13.8	100	100
CC(O)(CS(=O)(=O)c1cc(C(F)(F)F)cc(C(F)(F)F)c1)C(=O)Nc1ccc(S(F)(F)(F)(F)F)cc1 (racemic)	24.4	12.7	13.3	15.8
CC1(C)C(=O)N(c2ccc([N+](=O)[O-])c(C(F)(F)F)c2)C(=S)N1c1ccc(S(F)(F)(F)(F)F)cc1	100	100	13	100
CC(O)(CSc1cccc(C(F)(F)F)c1)C(=O)Nc1ccc(S(F)(F)(F)(F)F)cc1 (racemic)	26.2	23.4	18.3	18.8
CC1(C)C(=O)N(c2ccc([N+](=O)[O-])c(C(F)(F)F)c2)C(=S)N1c1cccc(S(F)(F)(F)(F)F)c1	100	100	100	100
CC(O)(COc1ccc(C#N)cc1)C(=O)Nc1cccc(S(F)(F)(F)(F)F)c1 (racemic)	42.6	32.5	30	26.6
CC(O)(CSc1ccc(S(F)(F)(F)(F)F)cc1)C(=O)Nc1ccc(C#N)cc1C(F)(F)F (racemic)	17.7	13.2	15.1	20.5
CC(O)(CSc1cccc(OC(F)(F)F)c1)C(=O)Nc1cccc(S(F)(F)(F)(F)F)c1 (racemic)	25	18.7	10.9	17.5
CC(O)(COc1ccc(S(F)(F)(F)(F)F)cc1)C(=O)Nc1ccc(C(F)(F)F)cc1 (racemic)	27.4	12.9	11.7	14.7
CC(O)(CS(=O)(=O)c1ccc(OC(F)(F)F)cc1)C(=O)Nc1cccc(S(F)(F)(F)(F)F)c1 (racemic)	35.6	31.2	10.7	15.1
CC(O)(CSc1cccc(S(F)(F)(F)(F)F)c1)C(=O)Nc1cccc(S(F)(F)(F)(F)F)c1 (racemic)	30.3	17.2	12.9	29
CC(O)(COc1cccc(S(F)(F)(F)(F)F)c1)C(=O)Nc1ccc(C(F)(F)F)cc1 (racemic)	21	15.8	12.8	23.8
